Experimental data published in ChEMBL document CHEMBL1122607, “Heterocyclic analogues of chlorcyclizine with potent hypolipidemic activity” (J Med Chem, 1984).
Several values for one entry are separate records, joined by “and”; a condition that tells them apart may be missing. Equal entries are not always repeated.

What was measured:
Rattus norvegicus [1] = assay: Hypolipidemic activity was measured as reduction in rat serum cholesterol after oral administration in male Wistar rats at 10 mg / (kg day); type: functional
How it was run: (§1)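 Cholesterol-fed rats given the test compound orally by gavage on the last 3 days, with controls receiving vehicle (0.5% tragacanth mucilage). After overnight starvation, rats were killed under CO2 3 h after the last dose and bled by cardiac puncture. Serum cholesterol and triglyceride were measured by autoanalyzer and expressed as percentage reduction from control levels, with Student's t test.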

Rattus norvegicus [2] = assay: Hypolipidemic activity was measured as reduction in rat serum triglyceride after oral administration in male Wistar rats at 100 mg / (kg day); type: functional; how it was run: as §1
Rattus norvegicus [3] = assay: Hypolipidemic activity was measured as reduction in rat serum cholesterol after oral administration in male Wistar rats at 30 mg / (kg day); type: functional; how it was run: as §1
Rattus norvegicus [4] = assay: Hypolipidemic activity was measured as reduction in rat serum triglyceride after oral administration in male Wistar rats at 3 mg / (kg day); type: functional; how it was run: as §1
Rattus norvegicus [5] = assay: Hypolipidemic activity was measured as reduction in rat serum triglyceride after oral administration in male Wistar rats at 30 mg / (kg day); type: functional; how it was run: as §1
Rattus norvegicus [6] = assay: Hypolipidemic activity was measured as reduction in rat serum triglyceride after oral administration in male Wistar rats at 10 mg / (kg day); type: functional; how it was run: as §1
Rattus norvegicus [7] = assay: Minimum effective dose (MED) is the dose (mg/kg)that cause significant reduction in serum cholesterol of 30% compared to concurrent controls.; type: functional; set-up: unit: mg/kg
How it was run: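 MED was calculated from the log dose/response curve as the dose giving a statistically significant 30% fall in serum cholesterol versus concurrent controls. Measured in the 3-day oral cholesterol-fed rat screen, or in a 2-week test: groups of eight young male Wistar rats on cholesterol/cholic acid-supplemented or normal diet, dosed orally by gavage daily for 14 days, vehicle 0.5% tragacanth mucilage.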

[8] = The therapeutic safety margin (TSM) is the ratio of the minimum lethal dose (mg/kg)to the MED; type: ADME, organism-based; conditions: in vivo
How it was run: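 Young male Wistar rats, eight per group, on cholesterol/cholic acid-supplemented or normal diet; graded oral gavage doses daily for 14 days; vehicle controls (0.5% tragacanth mucilage). Mortalities recorded to give the minimum lethal daily dose. After overnight fasting, serum cholesterol assayed by autoanalyzer. MED is the dose giving a significant (t test) 30% cholesterol fall, from the log dose/response curve. TSM = minimum lethal dose/MED.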

Rattus norvegicus [9] = assay: Hypolipidemic activity was measured as reduction in rat serum cholesterol after oral administration in male Wistar rats at 100 mg/(kg day); type: functional; how it was run: as §1
Rattus norvegicus [10] = assay: Hypolipidemic activity was measured as reduction in rat serum cholesterol after oral administration in male Wistar rats at 3 mg / (kg day); type: functional; how it was run: as §1
Rattus norvegicus [11] = assay: Hypolipidemic activity was measured as reduction in rat serum cholesterol after oral administration in male Wistar rats at 100 mg / (kg day); type: functional; how it was run: as §1
Rattus norvegicus [12] = assay: Hypolipidemic activity was measured as reduction in rat serum triglyceride after oral administration in male Wistar rats at 50 mg / (kg day); type: functional; how it was run: as §1
Rattus norvegicus [13] = assay: Hypolipidemic activity was measured as reduction in rat serum cholesterol after oral administration in male Wistar rats at 50 mg / (kg day); type: functional; how it was run: as §1
Rattus norvegicus [14] = assay: Hypolipidemic activity was measured as reduction in rat serum cholesterol after oral administration in male Wistar rats at 200 mg / (kg day); type: functional; how it was run: as §1
Rattus norvegicus [15] = assay: Hypolipidemic activity was measured as reduction in rat serum triglyceride after oral administration in male Wistar rats at 200 mg / (kg day); type: functional; how it was run: as §1

Row | SMILES | Reduction (Rattus norvegicus [2]) [%] | Reduction (Rattus norvegicus [3]) [%] | Reduction (Rattus norvegicus [5]) [%] | Reduction (Rattus norvegicus [11]) [%] | Reduction (Rattus norvegicus [14]) [%] | Reduction (Rattus norvegicus [15]) [%] | also measured
1 | Cc1cnsc1C(c1ccc(C(C)C)cc1)N1CCN(CC(C)O)CC1 (centres undefined) | 81 | 50 | 65 |  |  |  | Reduction (Rattus norvegicus [1]): 45%; Reduction (Rattus norvegicus [4]): 22%; Reduction (Rattus norvegicus [6]): 22%; MED (Rattus norvegicus [7]): 5; therapeutic safety margin (minimum lethal dose / MED) [8]: 12; Reduction (Rattus norvegicus [9]): 64%; Reduction (Rattus norvegicus [10]): 8%
2 | CCc1ccc(C(c2ccns2)N2CCN(C)CC2)cc1 (centres undefined) |  |  |  | 32 |  |  | MED (Rattus norvegicus [7]): 10; therapeutic safety margin (minimum lethal dose / MED) [8]: < 20; Reduction (Rattus norvegicus [9]): 74% and 58%
3 | CCCCc1ccc(C(c2cc(C)ns2)N2CCN(C)CC2)cc1 (centres undefined) |  |  |  |  | 75 | 66 | Reduction (Rattus norvegicus [12]): 25%; Reduction (Rattus norvegicus [13]): 45%
4 | COc1cccc(C(c2cc(C)ns2)N2CCN(C)CC2)c1 (centres undefined) |  |  |  |  | 3 | 2 | 
5 | CCCc1ccc(C(c2ccns2)N2CCN(C)CC2)cc1 (centres undefined) |  | 65 | 34 |  | 82 | 86 | Reduction (Rattus norvegicus [1]): 48%; Reduction (Rattus norvegicus [4]): 18%; Reduction (Rattus norvegicus [6]): 7%; MED (Rattus norvegicus [7]): 3; therapeutic safety margin (minimum lethal dose / MED) [8]: 20; Reduction (Rattus norvegicus [10]): 31%
6 | COc1ccc(C(c2cc(C)ns2)N2CCN(C)CC2)cc1OC (centres undefined) |  |  |  |  | 7 | 4 | 
7 | CCOC(=O)N1CCN(C(c2ccc(C(C)C)cc2)c2cc(C)ns2)CC1 (centres undefined) | 6 |  |  | 10 |  |  | 
8 | Cc1cc(C(c2ccc(C(C)C)cc2)N2CC(C)NC(C)C2)sn1 (centres undefined) | 32 |  |  | 16 |  |  | 
9 | COc1ccc(C(c2cc(C)ns2)N2CCN(C)CC2)cc1 (centres undefined) |  |  |  |  | 0 | 23 | 
10 | CC(C)c1ccccc1C(c1ccns1)N1CCN(C)CC1 (centres undefined) | 71 | 43 | 36 |  |  |  | Reduction (Rattus norvegicus [1]): 32%; Reduction (Rattus norvegicus [4]): 14%; Reduction (Rattus norvegicus [6]): 31%; MED (Rattus norvegicus [7]): 10; Reduction (Rattus norvegicus [9]): 77%; Reduction (Rattus norvegicus [10]): 15%
11 | Cc1cc(C(c2ccc(C(C)C)cc2)N2CCN(C)CC2)sn1 (centres undefined) | 85 |  |  |  |  |  | Reduction (Rattus norvegicus [1]): 28%; Reduction (Rattus norvegicus [12]): 72%; Reduction (Rattus norvegicus [13]): 45%; MED (Rattus norvegicus [7]): 9; therapeutic safety margin (minimum lethal dose / MED) [8]: 15; Reduction (Rattus norvegicus [9]): 63%; Reduction (Rattus norvegicus [10]): 16%
12 | Cc1cc(C(c2ccccc2)N2CCN(Cc3ccccc3)CC2)sn1 (centres undefined) |  |  |  |  | 26 | 56 | 
13 | Cc1cnsc1C(c1ccc(C(C)C)cc1)N1CCN(C)CC1 (centres undefined) | 89 | 69 | 64 |  |  |  | Reduction (Rattus norvegicus [1]): 48%; Reduction (Rattus norvegicus [4]): 5%; Reduction (Rattus norvegicus [6]): 42%; MED (Rattus norvegicus [7]): 3; therapeutic safety margin (minimum lethal dose / MED) [8]: 30; Reduction (Rattus norvegicus [9]): 68%; Reduction (Rattus norvegicus [10]): 31%
14 | Cc1cc(C(c2ccccc2F)N2CCN(C)CC2)sn1 (centres undefined) |  |  |  |  | 25 | 57 | 
15 | CN1CCN(C(c2ccccc2)c2ccns2)CC1 (centres undefined) |  |  |  |  | 68 | 46 | Reduction (Rattus norvegicus [12]): 13%; Reduction (Rattus norvegicus [13]): 34%
16 | Cc1cc(C(Nc2cccnc2)c2ccc(C(C)C)cc2)sn1 (centres undefined) | 5 |  |  | 16 |  |  | 
17 | Cc1ccc(C(c2cc(C)ns2)N2CCN(C)CC2)c(C)c1 (centres undefined) |  | 1 | 31 |  | 56 | 52 | 
18 | COc1ccccc1C(c1cc(C)ns1)N1CCN(C)CC1 (centres undefined) |  |  |  |  | 75 | 78 | Reduction (Rattus norvegicus [12]): 17%; Reduction (Rattus norvegicus [13]): 26%

Row | SMILES | Reduction (Rattus norvegicus [2]) [%] | Reduction (Rattus norvegicus [3]) [%] | Reduction (Rattus norvegicus [5]) [%] | Reduction (Rattus norvegicus [11]) [%] | Reduction (Rattus norvegicus [14]) [%] | Reduction (Rattus norvegicus [15]) [%] | also measured
19 | Cc1noc(C)c1C(c1ccc(C(C)C)cc1)N1CC[N+](C)(C)CC1 (centres undefined) | 28 |  |  | 1 |  |  | 
20 | Cc1ccccc1C(c1c(C)noc1C)N1CCN(C)CC1 (centres undefined) | 75 | 28 | 21 |  | 88 | 84 | Reduction (Rattus norvegicus [9]): 80%
21 | Cc1cc(C(c2ccc(C(C)C)cc2)N2CCNCC2)sn1 (stereo in doubt; 33) |  | 67 | 66 |  |  |  | Reduction (Rattus norvegicus [1]): 43%; Reduction (Rattus norvegicus [4]): 26%; Reduction (Rattus norvegicus [6]): 38%; MED (Rattus norvegicus [7]): 8; therapeutic safety margin (minimum lethal dose / MED) [8]: < 10; Reduction (Rattus norvegicus [10]): 2%
22 | Cc1cc(C(c2ccc(C(C)C)cc2)N2CCOCC2)sn1 (centres undefined) | 10 |  |  | 7 |  |  | 
23 | CC(C)COc1ccccc1C(c1ccns1)N1CCN(C)CC1 (centres undefined) |  | 49 | 50 |  | 85 | 85 | Reduction (Rattus norvegicus [1]): 1%; Reduction (Rattus norvegicus [6]): 15%; MED (Rattus norvegicus [7]): 18
24 | Cc1cc(C(c2ccc(C(C)(C)C)cc2)N2CCN(C)CC2)sn1 (centres undefined) | 20 |  |  | 25 |  |  | 
25 | CN1CCN(C(c2ccc(Cl)cc2)c2ccns2)CC1 (centres undefined) | 41 |  |  |  | 63 | 37 | Reduction (Rattus norvegicus [12]): 38%; Reduction (Rattus norvegicus [13]): 17%; MED (Rattus norvegicus [7]): 84; Reduction (Rattus norvegicus [9]): 38%
26 | CN1CCN(C(c2ccccc2Cl)c2nccn2C)CC1 (centres undefined) |  |  |  |  | 53 | 64 | 
27 | Cc1cc(C(c2cccc([N+](=O)[O-])c2)N2CCN(C)CC2)sn1 (centres undefined) | 17 |  |  | 2 |  |  | 
28 | Cc1cc(C(c2ccc(C(C)C)cc2)N2CCN(S(C)(=O)=O)CC2)sn1 (centres undefined) | 3 |  |  | 19 |  |  | 
29 | Cc1cc(C(c2ccc(C(C)C)cc2)N2CCCCC2)sn1 (centres undefined) | 1 |  |  | 16 |  |  | 
30 | Cc1cnsc1C(c1ccc(C(C)C)cc1)N1CCN(CCCO)CC1 (centres undefined) | 78 | 75 | 55 |  |  |  | Reduction (Rattus norvegicus [1]): 63%; Reduction (Rattus norvegicus [4]): 17%; Reduction (Rattus norvegicus [6]): 48%; MED (Rattus norvegicus [7]): 5; therapeutic safety margin (minimum lethal dose / MED) [8]: 20; Reduction (Rattus norvegicus [9]): 80%; Reduction (Rattus norvegicus [10]): 19%
31 | Cc1cc(C(N)c2ccc(C(C)C)cc2)sn1 (centres undefined) |  |  |  |  | 34 | 9 | 
32 | Cc1ccc(C(c2ccns2)N2CCN(C)CC2)cc1 (centres undefined) |  | 4 | 9 |  | 30 | 36 | 
33 | CCCCCc1ccc(C(c2ccns2)N2CCN(C)CC2)cc1 (centres undefined) |  | 26 | 23 |  | 87 | 85 | 
34 | Cc1cccc(C(c2cc(C)ns2)N2CCN(C)CC2)c1 (centres undefined) | 22 |  |  | 26 |  |  | 
35 | Cc1cc(C(c2ccc(OCc3ccccc3)cc2)N2CCN(C)CC2)sn1 (centres undefined) | 34 |  |  | 11 |  |  | 
